Data on two compounds can be found in paper PMC8496415 (Translational Vision Science & Technology, 2021).

Data set [1] is described as follows: Maximum solubility / achievable concentration in solution. Type of data set: physicochemical.
In data set [2] the test system is axial elongation. The note with it: topical, chick; ref 25 (Thomson et al.); cited from earlier work.
The test system of data set [3] is Long Evans rat eyes. Description: Clinical examination, OCT imaging and ERG after 28-day once-daily eye drop. Type of data set: in vivo.
Data set [4] relates to rat eyes. Description: Histology and immunohistochemistry. Format: in vivo. The note with it: once-daily 10% eye drop, 14 and 28 days. Put shortly: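 Rats received 5 µL of 10% test compound drops once daily in one eye, PBS in the other. Eyes were taken at days 14 and 28, fixed overnight in 4% paraformaldehyde at 4°C, frozen and cut into 12 µm sections. Stains: H&E; cleaved caspase-3 (5% BSA block, primary 1:200 2 h, Alexa 488 secondary 1:400 1 h, DAPI) with caspase-3+ DAPI+ cells scored; TUNEL with DNase I-treated positive control. Mean ± SEM, two-way ANOVA/Sidak.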

[5] abbreviates: rat, once-daily 10% eye drop, 14 and 28 days.

As to `N[C@@H](Cc1ccc(O)c(O)c1)C(=O)O` [levodopa], the Maximum concentration achievable in data set [1] (distilled water) turned out to be 0.5%. Also, the “EC50 for a reduction of axial elongation” value in data set [2] is reported as 0.05%.

As to `CCOC(=O)[C@@H](N)Cc1ccc(O)c(O)c1` [etilevodopa], the “Rat behavior (activity levels, aggression, feeding pattern, weight gain)” value in data set [3] (28-day once-daily topical 10%) is “no obvious changes in rat behavior”. Further, in data set [3] (setting [5]), the “ERG A- and B-wave amplitude vs control eyes” value was “no statistically significant difference in A- or B-wave amplitudes”; the OCT retinal structure entry is reported as “did not demonstrate any qualitative structural changes”. Also, in data set [4], the “Hematoxylin and eosin staining of retina (inflammation)” value was “no infiltration of inflammatory cells, fibrosis or morphological changes”; the “Number of cleaved caspase-3+ DAPI+ cells vs control (apoptosis)” value is recorded as “no statistically significant change”; the “TUNEL staining (apoptosis)” value is recorded as “no TUNEL^+ DAPI^+ cells observed”. For the same compound, the Maximum solubility in data set [1] (PBS, pH 7.4) was determined as 10%.
